Screening results from PubChem.
FXIa inh 1536: factor XIa (human) inhibition | P03951 | purified FXIa, Boc-Glu-Ala-Arg-AMC fluorogenic substrate | inhibition, % at 5 µM | 220,000 tested, 0.14% active | AID 798;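 active means inhibition of at least 40%; inactive means inhibition below 40%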;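 further: fluorescence of freed AMC excited at 355 nm; 0% = enzyme without compound and 100% = no enzyme blank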
KLK5 inh: kallikrein 5 (human) inhibition; recombinant hK5, fluorogenic AMC substrate cleavage; inhibition, % at 5 µM; 210,000 tested, 0.59% active; AID 873;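 active means inhibition of 40% or more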;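 further: 0% = enzyme controls without compound and 100% = no-enzyme blanks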
AHR activator: activates the human aryl hydrocarbon receptor | P35869 | AHR-responsive luciferase reporter cells, luminescence | activation, % at 5 µM | 320,000 tested, 2.5% active; in the data active means activation above about 47%;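 further: 0% = vehicle wells and 100% = reference agonist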
STAT3 activator: STAT3 signaling activation. U3A cells, IL-6 STAT3-luciferase reporter, luminescence; 100% = signal with IL-6 EC80 alone. activation (% of control), % at 5.6 µM. 190,000 tested, 0.91% active. AID 871;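 active means activation above the screen-wide mean of compound activation plus 3 SD, cut at about 130% in these data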;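 further: 0% = background luminescence of wells with medium and substrate only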
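Material: human U3A cells carrying STAT3-luciferase construct. Measured by: reporter luminescence signal. Timing: compound 1 h, then IL-6 6 h at 37 °C.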
thrombin 1536: inhibitors of human thrombin | P00734 | alpha-thrombin, Boc-VPR-AMC fluorogenic substrate cleavage | inhibition, % at 5 µM | 220,000 tested, 0.26% active | AID 1046;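 active means inhibition at or above 40%; inactive means inhibition below 40%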;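 further: 0% = enzyme with no compound and 100% = wells without enzyme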
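Material: human alpha-thrombin protein. Incubation: reaction at ambient temperature. Technique: fluorescence of released AMC, ex 355 nm, em 460 nm. Control set: no-compound enzyme wells and no-enzyme blanks. Also added: Boc-VPR-AMC substrate, 15 µM final. Buffer or medium: pH 7.5 Tris (50 mM) with NaCl 150 mM, Tween 20 0.05%.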
FXIIa inh: blocks human coagulation factor XIIa protease activity; P00748; purified FXIIa, Boc-QGR-AMC fluorogenic substrate, 2 h; inhibition, % at 5 µM; 220,000 tested, 0.3% active; in the data active means inhibition above about 40%;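 further: 0% = enzyme with no compound and 100% = blank without enzyme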
Target sequence (P00748 20-372 limits assumed): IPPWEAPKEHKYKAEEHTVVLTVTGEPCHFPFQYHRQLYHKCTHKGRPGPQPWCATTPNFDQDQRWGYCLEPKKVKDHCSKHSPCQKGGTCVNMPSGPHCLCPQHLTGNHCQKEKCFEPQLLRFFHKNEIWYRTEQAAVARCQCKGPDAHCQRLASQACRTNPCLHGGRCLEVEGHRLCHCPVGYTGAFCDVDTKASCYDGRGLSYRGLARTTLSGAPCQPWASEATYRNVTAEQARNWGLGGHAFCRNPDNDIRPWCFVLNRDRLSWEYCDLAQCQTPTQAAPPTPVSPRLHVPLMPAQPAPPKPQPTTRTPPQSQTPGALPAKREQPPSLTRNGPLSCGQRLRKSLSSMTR
Target sequence (P00748 373-615 limits assumed): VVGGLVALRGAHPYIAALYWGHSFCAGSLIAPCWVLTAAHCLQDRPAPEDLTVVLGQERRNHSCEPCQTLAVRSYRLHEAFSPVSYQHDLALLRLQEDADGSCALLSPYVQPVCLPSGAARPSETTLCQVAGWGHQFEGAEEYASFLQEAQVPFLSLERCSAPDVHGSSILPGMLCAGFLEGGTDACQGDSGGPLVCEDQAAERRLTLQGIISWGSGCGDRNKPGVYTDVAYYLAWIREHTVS
* marks the source's active call; other numbers are inactive results; nt = not tested or not shown. Most compounds without a hit are left out; they make up all but 3.5% or so of the library.

SMILES | FXIa inh 1536 | KLK5 inh | AHR activator | STAT3 activator | thrombin 1536 | FXIIa inh
CCNC(=O)/C(C#N)=C/c1c(N2CCN(c3ccc(OC)cc3)CC2)nc2c(C)cccn2c1=O | nt | nt | 22 | nt | nt | nt
O=C1NCCCC1C(=O)N/N=C/c1cccc(Cl)c1 (stereo unspecified) | 7 | 1 | 2 | nt | -2 | 3
CCn1c(O)c(N=NC(=S)NCC2CCCO2)c2ccccc21 (stereo unspecified) | -3 | -9 | 20 | 92 | -4 | 8
COc1cccc(N2CCN(S(=O)(=O)c3c(C)[nH]c(C)c3C(=O)N3CCCC3)CC2)c1 | nt | nt | 19 | nt | nt | nt
c1ccc2c(c1)Cn1nnnc1-2 | -6 | -12 | -2 | 104 | 1 | 9
COc1ccc(CCNC(=O)Cn2nnc(C(=O)Nc3cc(C)ccc3C)c2N)cc1OC | nt | nt | 12 | nt | nt | nt
CCOC(=O)c1sc(N(C)C(C)=O)nc1C | 19 | -4 | 2 | 93 | 1 | 42*
Cc1ccnc(NC(=O)CCCOc2ccc(Cl)cc2C)c1 | 35 | 41* | -1 | 88 | 6 | 27
Clc1cccc(CSc2nnc(-c3c[nH]c4ccccc34)o2)c1 | 3 | 17 | 52* | 93 | -6 | 13
CN(C)CCCNc1ncnc2sc(-c3ccccc3)cc12 | 0 | 0 | 6 | nt | 95* | 7
CC(=O)Nc1nc(-c2ccc(Cl)cc2)ns1 | 3 | -9 | 84* | 104 | -3 | 12
O=C(Nc1ccc(Cl)c(Cl)c1)Nc1cc(C(=O)NC2CC2)ccc1Cl | -3 | 1 | 74* | 102 | 2 | 11
CCOc1ccccc1OCCC(=O)Nc1ccc2c(c1)OCO2 | nt | nt | 17 | nt | nt | nt
CCC(CC)c1nnc(NC(=O)CN2C(=O)c3ccccc3C2=O)s1 | -7 | -26 | -1 | 101 | -1 | -5
CCn1cc(C2=NC(CC(C)C)CO2)c2ccccc21 (stereo unspecified) | -2 | 0 | 67* | nt | -8 | 5
O=C(NCCCn1ccnc1)c1csc2ccccc12 | 2 | -12 | 52* | 99 | -3 | -8
O=C1CCCN1CCCN1CC(C(=O)N(CCO)Cc2ccccc2)CCC1=O (stereo unspecified) | nt | nt | 1 | nt | nt | nt
COc1cccc2cc(C(=O)NCC3CCCO3)c(=O)oc12 (stereo unspecified) | 14 | 44* | -4 | 95 | 104* | 17
CC(=O)N(C)c1ccc(NS(=O)(=O)c2cccc3nsnc23)cc1 | nt | nt | 0 | nt | nt | nt
COc1cc(NC(=O)c2cc(C)no2)c(OC)cc1Cl | nt | nt | 17 | nt | nt | nt
COc1ccc(C(c2c[nH]c3ccccc23)c2c[nH]c3ccccc23)cc1O | 4 | -5 | 28 | 192* | -3 | 5
CCC1=[N+](CC(=O)c2ccc(C)cc2)CCn2cccc21 | 1 | 3 | 23 | 110 | -1 | 9
CCc1nc(Nc2ccccc2)c2oc3ccccc3c2n1 | -7 | -27 | 22 | 92 | 2 | 0
CCOC(=O)C1CCCN(C(=S)Nc2cccc(Cl)c2C)C1 (stereo unspecified) | -3 | -2 | 3 | 96 | -9 | 3
Cc1cc(C)nc(Nc2nc(C)c3cc4c(cc3n2)OCO4)n1 | -3 | -14 | 49* | 98 | 0 | 8
SMILES | FXIa inh 1536 | KLK5 inh | AHR activator | STAT3 activator | thrombin 1536 | FXIIa inh
CCN(CC)c1cc(C)c2cc(NC(=O)CNC(C)=O)ccc2n1 | -8 | 142* | 1 | 94 | 0 | -7
COc1cc(C=NNC(=O)c2ccccc2-n2cccc2)ccc1O | nt | nt | 3 | nt | nt | nt
Cc1nc(Nc2ccccc2)c2oc3ccc(Cl)cc3c2n1 | nt | nt | 51* | nt | nt | nt
O=C(c1ccco1)n1nc(-c2cccnc2)nc1NCc1ccco1 | 11 | 4 | 15 | 110 | 96* | 19
CS(=O)(=O)N(CC(=O)Nc1cccc(Cl)c1Cl)c1ccccc1 | -2 | -3 | 2 | 98 | -4 | 8
Cc1ccc(-c2nc(Nc3ccc(N4CCOCC4)cc3)c3ccccc3n2)cc1 | 4 | 3 | 70* | nt | -5 | 7
COc1ccc2[nH]cc(CCNC(=O)c3ccco3)c2c1 | nt | nt | 38 | nt | nt | nt
Cc1ccccc1CS(=O)(=O)Cc1ccc(C(=O)NC2CCCCC2)o1 | nt | nt | 2 | nt | nt | nt
Cc1ccc(NC(=O)CCCNC(=O)c2ccc(Cl)cc2)c(O)c1 | nt | nt | 60* | nt | nt | nt
COC(=O)c1[nH]c2ccccc2c1NC(=O)c1ccccc1F | 3 | 3 | 12 | nt | 0 | 11
CCOc1nc(-c2ccc(Cl)cc2)nc2ccccc12 | -5 | -13 | 62* | 110 | -14 | 0
Cc1cccc(CC(=O)N2CCCC2)c1 | nt | nt | -1 | nt | nt | nt
Cc1ccc(C)c(OCC(O)CN2CCCCC2C)c1 (stereo unspecified) | -7 | -12 | 48* | 94 | -2 | 1
COc1ccc(/C=N/NC(=O)c2sc3nc(C)cc(C)c3c2N)cc1 | 27 | 48* | 3 | nt | 42* | 87*
CC1=NN(C(N)=S)C(=O)C1N=Nc1ccccc1 (stereo unspecified) | -11 | -10 | 70* | 99 | 0 | 2
O=C(CN(Cc1ccco1)C(=O)c1ccc(F)cc1)Nc1ccccc1Br | nt | nt | 0 | nt | nt | nt
Cc1noc(C)c1CS(=O)(=O)c1ccc([N+](=O)[O-])cc1 | -1 | nt | 0 | 104 | -1 | 4
Oc1ccc(Nc2nc(-c3ccc4ccccc4c3)cs2)cc1 | -1 | 12 | 64* | 95 | 7 | 15
CCc1ccc2oc(C(=O)NCc3ccncc3)c(C)c2c1 | 8 | -4 | 15 | 65 | 0 | 12
O=c1[nH]c(=O)n(Cc2ccccc2)c2c1C(C(F)(F)F)(C(F)(F)F)N=C(c1ccco1)N2 | 15 | 147* | 1 | 95 | 40* | 22
CCOc1cc(N2CCOCC2)c(OCC)cc1NC(=O)c1ccc(OCc2c(C)noc2C)c(OC)c1 | -3 | -27 | -1 | 103 | -6 | 0
O=C(CN1C(=O)c2cccc3cccc1c23)NCc1cccnc1 | 5 | -24 | 17 | 99 | 7 | 3
COc1cccc(-c2nn(C)c3sc(C(=O)NCc4ccc(C)o4)cc23)c1 | 3 | -12 | 44 | 103 | 2 | 18
COc1ccccc1NC(=O)N1CCN(CCc2ccccc2)CC1 | 2 | 4 | 4 | nt | 0 | 10
Cc1ccc(CCNS(=O)(=O)c2cc(Br)cnc2N)cc1 | nt | nt | -1 | nt | nt | nt
SMILES | FXIa inh 1536 | KLK5 inh | AHR activator | STAT3 activator | thrombin 1536 | FXIIa inh
Cc1ccc2nc(SC(C)C(=O)NC3CCCC3)[nH]c2c1 (stereo unspecified) | nt | nt | 49* | nt | nt | nt
O=C(N/N=C/c1cccnc1)c1ccccc1Cl | nt | nt | 6 | nt | nt | nt
CCCCN1CCc2c1nc1ccc(Br)cc1c2N | -4 | -4 | 76* | 120 | -1 | 4
COc1ccc(OC)c2sc(NNC(=O)COc3ccccc3)nc12 | 12 | -16 | 79* | 104 | nt | 10
C/C(=N\NC(=O)CNc1cccc(C(F)(F)F)c1)c1cccc(Br)c1 | 3 | -8 | 75* | 102 | -2 | 6
Cn1c(-c2ccsc2)c(-c2cccs2)c2cc(Br)ccc21 | nt | nt | 63* | nt | nt | nt
